Bioassay records (PubChem BioAssay)
The list is not random: actives were taken first. Their share in the collection is about 2.9%.
Tn6 DDE FP = inhibitors of Tn6 peptide binding to human fibrin DD(E) | P02675 | Fibrin DD(E) TRITC-Tn6 fluorescence polarization displacement | inhibition, % at 8.3 µM | 370,000 compounds, 0.21% hits | AID 720509;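 active = inhibition above a per-campaign cutoff: mean of compounds within control limits plus 3 SD, cut at about 15% in these data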;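 note: 0% = median of all compound wells on the plate and 100% = blocking peptide control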
Tn7 DDE FP = disrupts Tn7 cyclic peptide binding to fibrin D-Dimer-E complex | 370,000 compounds, 0.13% hits | inhibition, % at 8.3 µM | P02675 | FP displacement of FITC-Tn7 peptide from fibrin DD(E); 0% = median of compound wells per plate;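 active = inhibition above the mean of compounds falling within the control limits plus 3 SD of them, cut at about 14% in these data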;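 note: 0% = plate median of compound wells and 100% = 10 µM Aha-Tn7 peptide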
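Test system – human fibrin DD(E) · Times – 10 min preincubation, 3 h with tracer, room temperature · Detection – fluorescence polarization of the labelled Tn7 tracer · Measure – percent inhibition normalized to high-control wells · Benchmarks – high control wells with 10 µM unlabelled Aha-Tn7 peptide (full inhibition) · Repeats – singlicate testing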
CRFR2-BP ag = CRF-BP/CRF-R2 complex agonism | HEK293 CRF-R2/CRF-BP, calcium dye fluorescence (FLIPR); percent of saturating CRF peptide response | activation, % at 13.2 µM | 350,000 compounds, 0.46% hits;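 active = activation of at least 50%, plus an integration ratio under a set limit after plate pattern correction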;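 note: plate controls were neutral control wells without compound for no effect and CRF at EC100 for full effect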
NRP1-CendR mod = modulators of CendR peptide binding to human neuropilin-1; O14786; inhibition, % at 25 µM; 360,000 compounds, 0.85% hits; AID 602438; FAM-RPARPAR peptide binding to NRP-1, fluorescence polarization;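 active = inhibition or corrected inhibition above about 18%, plus a signal ratio from 0.5 to 1.5, limit read from the data, passing the limit was not always enough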
proKLK7 act = activators of human kallikrein-7 zymogen; purified proKLK7, EDANS-DABCYL substrate fluorescence; 100% is mature enzyme control, 0% vehicle; activation, % at 7 µM; 370,000 compounds, 0.9% hits; AID 652039;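 active = activation above the mean of all tested compounds plus 3 SD, computed per campaign excluding outliers beyond control limits, cut at about 13% in these data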
Target sequence (P49862 whole entry, looked up): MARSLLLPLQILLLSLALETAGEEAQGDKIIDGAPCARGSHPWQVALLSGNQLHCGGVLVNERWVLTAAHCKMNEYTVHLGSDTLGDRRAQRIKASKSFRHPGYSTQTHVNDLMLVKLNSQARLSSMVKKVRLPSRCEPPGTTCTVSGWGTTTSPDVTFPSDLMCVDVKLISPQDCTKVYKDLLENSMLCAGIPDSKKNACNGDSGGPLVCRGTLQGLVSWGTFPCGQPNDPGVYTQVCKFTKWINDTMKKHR
CRFR2-BP antag = CRF-BP/CRF-R2 complex antagonism. HEK293 CRF-R2/CRF-BP, CRF-induced calcium fluorescence. inhibition, % at 11.8 µM. 350,000 compounds, 0.59% hits. AID 588475;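 active = inhibition of the ligand-induced calcium signal above about 50% at the single tested concentration, limit read from the data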
Active calls of the source: *; / = no result shown.

SMILES | Tn6 DDE FP | Tn7 DDE FP | CRFR2-BP ag | NRP1-CendR mod | proKLK7 act | CRFR2-BP antag
COc1cccc(CNC(=O)[C@H]2CCCN2C(=O)[C@H]2CCCN2C(=O)c2ccccc2)c1 | 2.3 | 2.2 | / | / | -0.1 | /
O=C(CSc1ccccc1)N(c1ccc(Br)cc1)c1nccs1 | -5.3 | -3.7 | 0.2 | 9.1 | -0.2 | 50.4*
Cc1cccc(C)c1NC(=O)Cc1cccs1 | -3.5 | 2.3 | 0.6 | 1.6 | 0.3 | 77.6*
COc1ccc(/C=c2\s/c(=C/C(=O)c3ccc(C)cc3)[nH]c2=O)cc1OC | -6.2 | -13.5 | 182.4* | 36.5 | -2.6 | -227.2
Cc1ccc(S(=O)(=O)NC(C(=O)N2CCOCCOCCOCC2)c2ccccc2)cc1 (stereo not drawn) | 2.5 | 4.2 | 0.2 | -2.9 | 0.3 | -7.8
CCOc1ccccc1-n1c(=S)sc2c(=O)n(-c3ccc(C)cc3)c(=S)[nH]c21 | 10.8 | -2.1 | 2.3 | 2.5 | -0.4 | 22.6
CC1=CC(C)(C)NC(=S)N1c1ccc(N(C)C)cc1 | -2.0 | 6.7 | 1.4 | 24.2* | 0.4 | 13.3
COC(=O)c1ccc(CNC(=O)COC(=O)CC23CC4CC(CC(Br)(C4)C2)C3)cc1 | 10.0 | -6.5 | 0.9 | 13.4 | 0.0 | 51.1*
CCOC(=O)[C@@H]1CSCCS(=O)(=O)N1C(=O)[C@H](CC(C)C)NC(=O)OC(C)(C)C | 1.7 | -3.3 | / | / | 0.8 | /
CCCN1C(=O)c2ccccc2NC1c1ccc(OC)c(CSc2ccccn2)c1 (stereo not drawn) | 5.8 | 4.1 | -1.8 | 0.5 | -3.2 | 50.5*
COc1ccc(CNC(=O)Cn2ccc(N)nc2=O)cc1 | 5.7 | -7.2 | -0.6 | 32.3* | 0.2 | -5.3
COc1ccc(/C=N/NC(=O)c2cc(C34CC5CC(CC(C5)C3)C4)[nH]n2)cc1OC | -4.6 | 2.4 | 0.8 | 22.3* | -1.1 | -0.8
CC(OC(=O)c1ccc(C(C)(C)C)cc1)C(=O)NC1CCCCC1C (stereo not drawn) | 1.1 | 1.3 | -0.1 | 3.9 | 0.1 | -12.1
CN1OC[C@@H]2CN3C(=Nc4cc(C(F)(F)F)cc(C(F)(F)F)c4)Sc4ccccc4[C@@H]3C[C@@H]21 | 12.0 | 7.2 | / | / | 0.8 | /
COc1cc(O)c(C(CC(=O)N2CC(C)OC(C)C2)c2ccc3c(c2)OCO3)c(OC)c1 (stereo not drawn) | 3.0 | 3.4 | / | / | / | /
CC(C)(C)OC(=O)N1O[C@H]2C[C@@H]1[C@@H]1[C@@H]2N=NN1C12CC3CC(CC(C3)C1)C2 | 2.8 | -2.3 | -2.9 | 1.9 | 0.3 | -3.4
O=C(O)c1ccc(Nc2nc(-c3cc4ccccc4oc3=O)cs2)cc1O | -8.5 | 0.4 | 61.5* | -96.9 | -0.1 | -43.9
CCCCCCCCN1C(=O)[C@@H](CC(=O)N2CCOCC2)C[C@@]2(C(=O)OC)C1=C[C@H](C(C)C)O[C@@H]2C1CC1 | 2.5 | -10.9 | / | / | 0.6 | /
CCOC(=O)c1cn[nH]c1NC(=S)Nc1ccc(Cl)cc1 | 9.6 | -4.1 | 0.8 | 1.9 | -0.1 | 94.4*
CCCCN(C(=O)c1ccc2c(c1)S(=O)(=O)N=C1CCCCCN12)c1c(N)n(CCCC)c(=O)[nH]c1=O | -9.1 | 4.3 | -1.1 | -7.2 | -0.6 | 96.4*
Cc1ccccc1Oc1cc(NC(=O)CCCn2nc(C)c([N+](=O)[O-])c2C)cc([N+](=O)[O-])c1 | -3.2 | -1.8 | 6.8 | 19.3 | -0.1 | 50.8*
Cc1ccc(NC(=O)OC2CC3CC2[C@H]2CCCCN2[C@H]3Cc2ccccc2)cc1 (stereo partly drawn) | 8.4 | -1.5 | / | / | 0.2 | /
Cc1ccc(N=C2C(=O)Nc3c(C)cccc32)cc1 | 4.1 | -3.2 | -0.4 | 10.5 | 0.1 | 14.5
c1ccc(CCNc2ccc3c(c2)Cc2ccccc2-3)nc1 | 0.1 | 4.8 | -1.0 | 28.8* | -0.5 | -19.9
CCCCN=Cc1c(C)[nH]n(-c2ccccc2)c1=S | -0.1 | 6.1 | -2.1 | 8.8 | -0.3 | 7.0
SMILES | Tn6 DDE FP | Tn7 DDE FP | CRFR2-BP ag | NRP1-CendR mod | proKLK7 act | CRFR2-BP antag
NC(=O)C1CCN(C(=O)CC2(CC(=O)O)CCCCC2)CC1 | -1.3 | -0.7 | -0.4 | 26.8* | 0.0 | -17.4
O=S1(=O)CC2c3ccccc3CCN2CN1Cc1ccc(F)cc1 (stereo not drawn) | 5.9 | 4.4 | / | / | 0.1 | /
Cc1ccsc1C(=O)OCC(=O)NC1CCCC1 | 4.5 | 3.8 | -0.7 | 21.2* | -0.5 | 15.0
COC1=C(N)C(=O)c2nc(C)ccc2C1=O | -3.6 | -11.5 | 3.8 | 30.9* | 3.7 | 13.2
Nc1ccc(C(=O)N/N=C\c2cc(N=Nc3cccc4ccccc34)ccc2O)cc1 | -19.5 | 3.2 | -0.3 | -2.6 | -1.0 | 59.2*
COc1ccc(NC(=O)CN(C)C(=O)C2=COCCO2)cc1 | -1.5 | 1.2 | 2.2 | 9.5 | -0.4 | 106.9*
CCN(CC)C(=O)CC[C@H]1CC[C@]2(CCCN(C(=O)c3ccco3)C2)O1 | 2.9 | -6.4 | / | / | 0.2 | /
Cc1cccc(NC(=O)CSc2nnc(-c3ccc(S(=O)(=O)N4CCCC4)cc3)o2)c1 | / | / | -0.2 | -15.2 | / | 5.0
CCOc1ccc(-c2onc(C(F)(F)F)c2-c2cscn2)c(O)c1 | 1.4 | -3.2 | 0.1 | 26.7* | -0.4 | 18.1
Cc1nn(C)cc1CN(C)C(=O)c1ccc(OC2CCN(Cc3ccccn3)CC2)cc1 | 3.2 | -4.3 | 1.9 | -0.7 | -0.4 | 56.7*
CC(C)n1c(NCCO)nc2ccccc21 | -7.7 | -7.1 | -1.0 | 25.8* | -0.5 | 30.9
Cc1cc2cc(CNC(=O)c3ccc4c(c3)OCO4)ccc2n1C | 13.4 | -1.5 | 2.3 | 19.6* | -0.4 | 6.5
CCC(c1nnnn1C1CCCC1)N1CCN(C/C=C/c2ccccc2)CC1 (stereo not drawn) | -0.2 | -5.0 | / | 14.3 | 0.2 | /
CC(C)NC(=O)COc1coc(CN2CCN(c3ccccc3)CC2)cc1=O | 5.2 | -1.0 | 0.7 | 23.2* | 0.3 | -11.3
CCN(c1ccccc1)S(=O)(=O)c1ccc(Cl)c(NC(=O)Nc2ccc(Cl)cc2C#N)c1 | -7.0 | -7.0 | -0.1 | 0.0 | -0.8 | 71.2*
Cc1ccccc1-c1n[nH]c(=S)n1/N=C/c1c(C)nn(-c2ccccc2)c1C | -6.1 | -2.8 | -0.6 | -1.3 | -0.1 | 71.3*
O=C1CCC2(CCC(c3ccccc3)CC2)N1CCCO (stereo not drawn) | -2.2 | 2.3 | / | / | 0.0 | /
Cc1ccc(S(=O)(=O)NC(=NC2CCCCC2)c2ccc(Cl)cc2)cc1 | / | / | 1.1 | 20.7* | / | -7.3
CC(C)[C@H](NC(=O)c1ccccc1)C(=O)N1CCC[C@H]1C(=O)NCCc1ccccc1Cl | -5.4 | -9.3 | / | / | -0.2 | /
